Broadly, the half-life is the time in which the quantity being followed falls by half.

Series [1] has as its system Rattus norvegicus. Description: Neuroprotective activity against middle cerebral artery occlusion-induced ischemia-reperfusion injury Sprague-Dawley rat model assessed as decrease in neurologic deficit scores at 95 to 9500 microg/kg, iv treated immediately reperfusion in presence of PTIO measured after 24 hrs. The series is classed as functional, organism-based. The conditions noted are these: dose 95-9500 µg/kg. Put shortly:
(§1)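 Male SD rats (12 weeks, 200–220 g; N = 8/group) underwent MCAO under […] (350 mg/kg) using a nylon intraluminal suture for 2 h, then reperfusion. Compound (95, 950 or 9500 μg/kg) was given iv immediately after reperfusion; where used, PTIO 1 mg/kg iv was given 30 min before. At 24 h, blinded scoring covered Longa neurological deficit, TTC infarct area/whole area, and edema from wet/dry brain weight (105 °C, 24 h).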

Series [2] relates to Cortical neurone. Put plainly: Neuroprotective activity against in OGD/R-induced rat cortical neuron cytotoxicity assessed as activation of NO/cGMP/PKG pathway by measuring increase in PKG expression pretreated at 1.8 uM for 24 hrs followed by subjected to OGD for 2 hrs measured after 24 hrs under normoxic condition by Western blot analysis. The series is classed as functional, tissue-based. In general terms: A western blot detects proteins with antibodies after separation by electrophoresis.

Series [3] relates to HUVEC. Description: Angiogenesis activity in HUVEC cells assessed as increase in tube formation at 1.8 uM measured after 8 hrs by inverted microscopy. The conditions noted are these: Homo sapiens. The series is classed as functional, cell-based. Put shortly: (§2)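 Early-passage HUVECs (passages 2–6), grown in DMEM with 10% FBS, glutamine, pyruvate and antibiotics, were seeded at 8 × 10⁴ cells/well on Matrigel. They were exposed to vehicle or compound for 8 h at 37 °C, 5% CO₂. Tubes were counted under an inverted microscope.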

In series [4] the test system is Cortical neurone. Put plainly: Induction of NQO1 mRNA transcript level in OGD/R-induced rat primary cortical neuron pretreated at 1.8 uM for 24 hrs followed by subjected to OGD for 2 hrs measured after 24 hrs under normoxic condition by RT-qPCR analysis. The series is classed as functional, tissue-based. An outline of the steps:
(§3)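 Primary rat cortical neurons were pretreated with 1.8 μM compound for 24 h, given 2 h OGD, then 24 h normoxic culture. Nrf2, HO-1 and NQO1 mRNA were measured by RT-qPCR. Cytoplasmic and nuclear protein (30 μg/lane) were blotted for Nrf2, with lamin A and β-actin as references, and quantified by densitometry as the nuclear:cytoplasmic ratio. Three independent experiments, mean ± SD.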
On the technique in general: Real-time PCR tracks product formation cycle by cycle.

Series [5] has as its system Rattus norvegicus. Description: Neuroprotective activity against middle cerebral artery occlusion-induced ischemia-reperfusion injury Sprague-Dawley rat model assessed as increase in CD31 expression in cerebral ischemic penumbra at 95 to 950 microg/kg, iv treated immediately reperfusion measured after 24 hrs by immunofluoresence assay. As to conditions: dose 95-950 µg/kg. The series is classed as functional, organism-based.

A short description of series [6]: Drug metabolism in Sprague-Dawley rat assessed as peak nitrite release in plasma at 10 mg/kg, iv measured upto 120 mins by ion chromatography. The conditions noted are these: in vivo, 2 h. The series is classed as ADME, organism-based. An outline of the steps: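 Male SD rats (N = 3/group) received a single iv dose. Plasma was sampled at 2, 5, 15, 30, 60, 90 and 120 min. Nitrite was quantified by ion chromatography. Values are mean ± SD.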

Series [7] has as its system HUVEC. Put plainly: Angiogenesis activity in HUVEC cells assessed as increase in tube formation at 1.8 uM measured after 8 hrs in presence of NS2028 by inverted microscopy. The series is classed as functional, cell-based. The conditions noted are these: Homo sapiens. An outline of the steps:
as §2

Series [8] in a line: Neuroprotective activity against in OGD/R-induced rat primary cortical neuron apoptosis assessed as viable cells pretreated at 1.8 uM for 24 hrs followed by subjected to OGD for 2 hrs measured after 24 hrs under normoxic condition by PI/FITC-H staining based flow cytometry (reference value: 31.55%). The series is classed as functional. As to conditions: Cortical neurone, read-out: Activity. An outline of the steps:
(§4)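 Cortical neurons were isolated from SD rat cortex by enzymatic digestion, plated on poly-lysine in 10% FBS DMEM, and pretreated 24 h at 1.8 μM in basal medium with 2% B27. OGD was run in glucose/FBS-free DMEM under 1% O₂, followed by 24 h reoxygenation in 10% FBS DMEM. Viability was read by MTT; apoptosis was also assessed. Three independent experiments.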
(Flow cytometry measures light scatter and fluorescence of single cells or particles in a stream.)

In series [9] the test system is Cortical neurone. Put plainly: Induction of HO-1 mRNA transcript level in OGD/R-induced rat primary cortical neuron pretreated at 1.8 uM for 24 hrs followed by subjected to OGD for 2 hrs measured after 24 hrs under normoxic condition by RT-qPCR analysis. The series is classed as functional, tissue-based. Put shortly: as §3
The test system of series [10] is Rattus norvegicus. Put plainly: Neuroprotective activity against middle cerebral artery occlusion-induced ischemia-reperfusion injury Sprague-Dawley rat model assessed as decrease in cerebral edema degree at 95 to 9500 microg/kg, iv treated immediately reperfusion measured after 24 hrs. As to conditions: dose 95-9500 µg/kg. It counts as functional, organism-based. Put shortly:
as §1

Series [11] in a line: Stability of the compound in pH 7.4 saline assessed as half life at 200 uM measured after 24 hrs by HPLC analysis. It counts as physicochemical. As to conditions: saline pH 7.4, pH 7.4.
Series [12] has as its system Cortical neurone. Description: Effect on Nrf2 mRNA transcript level in OGD/R-induced rat primary cortical neuron pretreated at 1.8 uM for 24 hrs followed by subjected to OGD for 2 hrs measured after 24 hrs under normoxic condition by RT-qPCR analysis. It counts as functional, tissue-based. An outline of the steps:
as §3

Series [13] is described as follows: GSH reactivity assessed as reaction rate measured at 8 equiv of GSH upto 24 hrs by HPLC analysis. It counts as ADME.
Series [14] concerns Rattus norvegicus. Description: Neuroprotective activity against middle cerebral artery occlusion-induced ischemia-reperfusion injury Sprague-Dawley rat model assessed as increase in AuroraB + cells in cerebral ischemic penumbra at 95 to 950 microg/kg, iv treated immediately reperfusion measured after 24 hrs by immunofluoresence assay. The conditions noted are these: dose 95-950 µg/kg. The series is classed as functional, organism-based.

The test system of series [15] is Cortical neurone. Description: Neuroprotective activity against in OGD/R-induced Sprague-Dawley rat cortical neuron injury assessed as cell viability pretreated at 1.8 uM for 24 hrs followed by subjected to OGD for 2 hrs measured after 24 hrs under normoxic condition. It counts as functional, tissue-based. Put shortly: as §4
Series [16] relates to Rattus norvegicus. Put plainly: Neuroprotective activity against middle cerebral artery occlusion-induced ischemia-reperfusion injury Sprague-Dawley rat model assessed as increase in HO-1 expression in cerebral ischemic penumbra at 950 microg/kg, iv treated immediately reperfusion measured after 24 hrs. It counts as functional, organism-based. As to conditions: dose 950.0 µg/kg. Put shortly: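 MCAO rat brain paraffin sections (3 μm) were blocked with 10% goat serum and stained by IHC for NQO-1 and HO-1 (1:200) and phospho-Nrf2 (1:100), with DAB detection and rabbit IgG as negative control. Average optical density of positive cells was scored blinded over five fields per sample.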

Series [17] relates to Cortical neurone. Description: Neuroprotective activity against in OGD/R-induced rat cortical neuron cytotoxicity assessed as activation of NO/cGMP/PKG pathway by measuring increase in PKG expression pretreated at 1.8 uM for 24 hrs followed by subjected to OGD for 2 hrs measured after 24 hrs under normoxic condition in presence of NS2028 by Western blot analysis. The series is classed as functional, tissue-based.

The subject of series [18] is Rattus norvegicus. Description: Neuroprotective activity against middle cerebral artery occlusion-induced ischemia-reperfusion injury Sprague-Dawley rat model assessed as decrease in brain infarct volume at 95 to 9500 microg/kg, iv treated immediately reperfusion in presence of PTIO measured after 24 hrs. The conditions noted are these: dose 95-9500 µg/kg. The series is classed as functional, organism-based. An outline of the steps: as §1

Series [19] in a line: Photostability of the compound under light at 200 uM measured after 24 hrs by HPLC analysis. The series is classed as physicochemical.
Series [20] concerns Cortical neurone. Description: Neuroprotective activity against in OGD/R-induced rat cortical neuron cytotoxicity assessed as decrease in cell viability pretreated at 1.8 uM for 24 hrs followed by subjected to OGD for 2 hrs measured after 24 hrs under normoxic condition by MTT assay. It counts as functional, tissue-based. Put shortly:
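Primary rat cortical neurons from enzymatically digested cortex, plated on poly-lysine in DMEM/10% FBS for 4 h. Pretreated 24 h in neuron basal medium with 2% B27, then glucose/FBS-free DMEM at 1% O2. Returned to 10% FBS DMEM under normoxia for 24 h. Viability by MTT; three independent experiments, mean SD.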

Series [21] in a line: GSH reactivity assessed as reaction rate measured at 32 equiv of GSH upto 24 hrs by HPLC analysis. It counts as ADME.

Activity calls are given as the source filed them. No cut-off for these calls is given here.

As for `O=C(/C(=C/c1ccccc1)C[N+](=O)[O-])c1ccccc1`, the result in the series with Rattus norvegicus [1], with HUVEC [7], in the series on Cortical neurone [12], in the series with Cortical neurone [17] and in the series on Rattus norvegicus [18] was inactive. For the same compound, the result with Cortical neurone [2], in the series with HUVEC [3], with Cortical neurone [4], in the series with Rattus norvegicus [5], with Cortical neurone [9] and with Rattus norvegicus [10] was Active. Besides, the outcome in the series on Rattus norvegicus [14], in the series with Cortical neurone [15], with Rattus norvegicus [16] and with Cortical neurone [20] was Active. In addition, in [6], the Drug metabolism entry is recorded as “Metabolite_Detected”. The viability at 1.8 µM in series [8] came out at 69.8%. Besides, the half-life at 200 µM in [11] is 38.5 h. In addition, the Activity in [13] was 0.0363 h⁻¹; in series [21] it was 0.056 h⁻¹. For the same compound, in series [19], the Stability result is “Stable”.

The values are drawn from ChEMBL document CHEMBL5029154, “Design, Synthesis, and Biological Evaluation of Organic Nitrite (NO2-) Donors as Potential Anticerebral Ischemia Agents” (J Med Chem, 2021).
